# Screening data (PubChem BioAssay)
# Rows were chosen to be rich in hits. Some 2% of all compounds tested hit in one or more screens of this group.
# NR2E3 ag-1: agonists of human nuclear receptor NR2E3; Q9Y5X4; GST-NR2E3/biotin-RetCOR TR-FRET, 1536-well; inhibition of corepressor binding, % at 4.78 µM; 320,000 tested, 0.12% active; AID 2300;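 active = percent inhibition above the cutoff of mean plus 3 SD of all tested compounds, set per screening campaign, cut at about 20% in these data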;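 note: 0% = DMSO wells and 100% = biotin wells as full block of FRET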
# Target sequence (Q9Y5X4 whole entry, looked up): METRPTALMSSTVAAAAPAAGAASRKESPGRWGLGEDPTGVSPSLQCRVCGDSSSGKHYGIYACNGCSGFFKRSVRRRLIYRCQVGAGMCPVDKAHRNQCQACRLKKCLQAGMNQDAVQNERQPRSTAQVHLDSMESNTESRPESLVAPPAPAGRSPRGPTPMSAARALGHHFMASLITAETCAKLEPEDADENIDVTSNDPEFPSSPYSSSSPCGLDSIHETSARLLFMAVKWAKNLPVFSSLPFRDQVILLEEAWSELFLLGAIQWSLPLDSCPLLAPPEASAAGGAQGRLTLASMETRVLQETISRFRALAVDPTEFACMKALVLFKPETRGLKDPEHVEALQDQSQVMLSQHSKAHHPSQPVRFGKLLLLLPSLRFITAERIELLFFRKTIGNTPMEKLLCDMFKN
#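 Test system – NR2E3–RetCOR corepressor complex · Quantity – NR2E3 fusion 1.35 nM · Buffer or medium – Tris pH 7.5 · Incubation – Compound–protein incubation for 5 h at 4 °C · Technique – TR-FRET, Eu(K)-anti-GST donor, streptavidin-D2 acceptor, ex 340, em 617/671 nm · Evaluation – percent inhibition of 671/617 nm emission ratio versus biotin and DMSO controls · Plate – 1536-well format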
# EBV LMP1 NFkB: reduces LMP1-driven NF-kappaB luciferase signal. LMP1-induced NF-kappaB luciferase reporter cells, luminescence. inhibition, % at 12.5 µM. 350,000 tested, 0.69% active. AID 504558; in the data active = inhibition above about 41%;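 note: 0% = neutral control wells and 100% = reference inhibitor control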
# HIF act: HIF pathway transcriptional activation; U2OS HRE-luciferase reporter, luminescence; normalized: DMSO 0%, desferrioxamine 100%; activation, % at 7.5 µM (by protocol); 300,000 tested, 0.32% active;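 active = mean activation of at least 10% of the iron chelator positive control signal, with at least half of replicates also reaching 10%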
# NR2E3 ag-2: human photoreceptor-specific nuclear receptor agonism. CHO-S Gal4-NCOR/VP16-NR2E3 two-hybrid, luciferase. Q9Y5X4. 360,000 tested, 0.35% active. inhibition of corepressor binding, % at 3.98 µM;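 active = inhibition above the mean of all tested compounds plus 3 SD, cut at about 70% in these data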;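 note: 0% = DMSO with NR2E3 transfected cells and 100% = cells lacking NR2E3 construct; higher means lower luciferase signal from less NR2E3 corepressor binding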
# TROY NFkB inh: blocks TROY-dependent signaling in reporter cells. AID 1347056. 360,000 tested, 0.98% active. inhibition, % at 10 µM. Q293 LMP1-TROYcd NF-kB luciferase reporter, 4 h;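 active = compounds whose plate-normalised and pattern-corrected inhibition of the luciferase reporter signal at the single screening dose is 50% or more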
# The depositor's hits bear a star; nt = not tested or not shown.
SMILES,NR2E3 ag-1,EBV LMP1 NFkB,HIF act,NR2E3 ag-2,TROY NFkB inh
O=C(Nc1nc2cc3c(cc2s1)OCO3)C1=COCCO1,-1,73*,-3,-43,70*
O=C(NC1=NCCS1)c1cccc(NC(=O)c2ccco2)c1,3,-4,12*,9,17
CCc1cc(C(=O)N(CCCOC)c2c(N)n(Cc3ccccc3)c(=O)[nH]c2=O)sc1C,-2,4,0,-31,71*
Cc1ccnc2nc(C(=O)OC(C)C(=O)NCc3ccccc3)nn12 (configuration not stated),2,-2,nt,-22,3
COCCn1c(Cc2ccccc2)nnc1SCC(=O)Nc1oc(C)c2c(C)n[nH]c(=O)c12,-3,-6,2,1,57*
Cc1cccc2cc(/C=N/NC(=O)c3ccccc3O)c(Cl)nc12,0,7,1,-24,57*
Cc1nc2ccc(NC(=O)c3cccs3)cc2c(=O)n1Cc1ccc(Cl)cc1,2,-7,0,-31,70*
Cc1ccc(C(=O)NC(=S)Nc2ccc(-c3cc4ccccc4oc3=O)cc2)c(C)c1,1,17,-1,28,nt
CCCCCCC(=O)N(O)C1CC(=O)N(c2ccc(C)cc2)C1=O (configuration not stated),0,51*,2,-46,-1
O=C(Nc1ccc([N+](=O)[O-])cc1)Nc1nc(-c2ccc(Cl)s2)cs1,1,55*,-3,-11,54*
O=C1Nc2ccccc2C1(O)Cc1ccccn1 (configuration not stated),1,2,0,-12,-2
Nc1[nH]n(-c2ccccc2)c(=O)c1N=Nc1ccc2c(c1)OCCO2,-2,-68,1,-137,51*
COc1ccccc1NC(=O)CSc1nc(N)c(C#N)cc1C#N,-1,-1,0,-14,6
CCc1ccc(-c2cn3nc(C)c(C)nc3n2)cc1,1,84*,-3,-58,16
COc1cc(/C=C2\SC(=S)N(N3CCOCC3)C2=O)cc(OC)c1OC,0,2,0,5,-6
O=C(NCCNC(=O)c1ccco1)c1cccc(F)c1,-2,3,0,-13,52*
O=C(NOCc1ccccc1)c1ccccc1,-2,6,1,-137,-9
CC(C)(Sc1ccc(CCN(CCCCC2CCCCC2)C(=O)NC2CCCCC2)cc1)C(=O)O,-1,-1,nt,7,51*
Cn1nnnc1Sc1ncnc2scc(-c3ccc([N+](=O)[O-])cc3)c12,4,74*,nt,15,54*
O=C(N/N=C/C=C\c1ccc([N+](=O)[O-])cc1)c1cccnc1,2,nt,0,-2,-20
N=c1c(C(=O)NCC2CCCO2)cc2c(=O)n3ccccc3nc2n1Cc1ccccc1Cl (configuration not stated),3,11,9,-12,-9
O=C(CSc1nc2ccccc2c(=O)n1CC1CCCO1)NCCc1ccccc1 (configuration not stated),-3,-8,-1,12,-11
COCc1ccc(C(=O)NC2CCCc3c2cnn3-c2ccc(C)c(C)c2)o1 (configuration not stated),2,15,0,29,9
Cc1cccnc1C1=NOC(Cc2ccccc2)C(=O)N1Cc1ccc(F)cc1 (configuration not stated),nt,nt,nt,-35,-61
Cc1cc(C(=O)Nc2cccc(C(=O)O)c2)oc1C,-3,66*,-3,-163,-63
SMILES,NR2E3 ag-1,EBV LMP1 NFkB,HIF act,NR2E3 ag-2,TROY NFkB inh
O=C(c1ccc(Cl)cc1)N1CCN(c2ccnc3cc(Cl)ccc23)CC1,nt,50*,-1,32,34
Cc1cc(C(=O)CSc2ccc(F)cc2)cc(C)c1O,0,3,0,-121,-42
COc1cccc(/C=N/Nc2nc3ccccc3[nH]2)c1OC,-2,-20,5,-114,18
COC(=O)C1=C(O)/C(=C\c2ccc(CNC(=O)C(=O)Nc3ccc(C)cc3)o2)N=C1C,3,-13,0,-21,-14
COc1ccc(NC(=O)c2ccc(Cl)c(S(=O)(=O)N3CC(C)OC(C)C3)c2)cn1 (configuration not stated),6,23,nt,0,14
Cc1ccc(CNc2ccc3c(c2)ncn3C(C)(C)C)cc1,0,-31,3,-112,63*
CN1CCN(C(=O)C2=NOC3(C2)C(=O)Nc2ccccc23)CC1 (configuration not stated),nt,nt,nt,3,-1
COCCC(=O)N1CCCC(C(=O)c2ccc(C(F)(F)F)cc2)C1 (configuration not stated),2,49*,0,-33,18
CC(=O)Nc1c(C(=O)N2CCCCCC2)cnn1-c1ccccc1,-2,79*,0,-28,-11
Clc1ccc(Nc2ncnc3c2cnn3-c2ccccc2)cc1,0,-27,3,-75,-12
CN(c1ncnc(N)c1[N+](=O)[O-])C1CCCCC1,1,38,4,7,52*
CC(=O)Nc1ccc(NC(=O)C(c2ccccc2)c2ccccc2)cc1,4,54*,0,-14,19
O=C(Nc1ccccc1F)N(CCCN1CCOCC1)Cc1cc2cc3c(cc2[nH]c1=O)OCCO3,0,2,1,-22,58*
COc1ccc(CNC(=O)CNS(=O)(=O)c2ccc(Cl)cc2)cc1,-1,2,0,-21,80*
COc1ccc(N/N=C(\C#N)C(=N)SCc2ccccc2)cc1,nt,35,4,-31,52*
O=C(NN1C(=O)/C(=C/C=C/c2ccco2)SC1=S)c1ccccc1O,9,-20,0,-18,6
Cc1ccc(OCCC(=O)OCC(=O)c2c(N)n(CC(C)C)c(=O)n(C)c2=O)cc1,4,72*,nt,-10,23
CCN1CCN(C(=O)C2CC(=O)N(c3ccc(Cl)cc3)C2)CC1 (configuration not stated),-1,-4,0,-23,-16
CCn1c(CNC(=O)c2ccc(F)cc2)cc2ccccc21,-2,-11,0,-36,-23
CCc1ccc(NS(=O)(=O)c2c(C(=O)N3CCCCCC3)c(C)n(C)c2C)cc1,5,2,-1,-8,16
O=C(NCc1ccco1)c1cc(-c2ccccc2)on1,-5,12,12*,-114,-36
CC1(C)CC(=O)C2=C(C1)Nc1ccccc1NC2c1cc(Cl)ccc1O (configuration not stated),2,85*,0,-9,8
O=C(CCl)c1ccc2c(c1)CCN2C(=O)C1CCCCC1,-3,-13,3,-24,53*
COc1ccc(OC)c(CNC(=O)C2CCCN(S(=O)(=O)N3CCC(C)CC3)C2)c1 (configuration not stated),1,-5,25*,3,-8
Cc1ccc(S(=O)(=O)NCCC(=O)Nc2cccc(S(=O)(=O)N3CCCC3)c2)cc1C,nt,5,nt,15,-9
O=[N+]([O-])c1ccc2c(c1)ncn2-c1ccccc1,-1,-11,0,-4,0
